Test results as given in ChEMBL document CHEMBL3400051, “Five new phorbol esters with cytotoxic and selective anti-inflammatory activities from Croton tiglium” (Bioorg Med Chem Lett, 2015).

Columns and labels:
[1] = molecular target: T1, Prostaglandin G/H synthase 1 (Ovis aries, UniProt P05979); experiment: Inhibition of ovine COX1 using fluorometric substrate after 15 mins
T1 sequence (P05979 whole entry): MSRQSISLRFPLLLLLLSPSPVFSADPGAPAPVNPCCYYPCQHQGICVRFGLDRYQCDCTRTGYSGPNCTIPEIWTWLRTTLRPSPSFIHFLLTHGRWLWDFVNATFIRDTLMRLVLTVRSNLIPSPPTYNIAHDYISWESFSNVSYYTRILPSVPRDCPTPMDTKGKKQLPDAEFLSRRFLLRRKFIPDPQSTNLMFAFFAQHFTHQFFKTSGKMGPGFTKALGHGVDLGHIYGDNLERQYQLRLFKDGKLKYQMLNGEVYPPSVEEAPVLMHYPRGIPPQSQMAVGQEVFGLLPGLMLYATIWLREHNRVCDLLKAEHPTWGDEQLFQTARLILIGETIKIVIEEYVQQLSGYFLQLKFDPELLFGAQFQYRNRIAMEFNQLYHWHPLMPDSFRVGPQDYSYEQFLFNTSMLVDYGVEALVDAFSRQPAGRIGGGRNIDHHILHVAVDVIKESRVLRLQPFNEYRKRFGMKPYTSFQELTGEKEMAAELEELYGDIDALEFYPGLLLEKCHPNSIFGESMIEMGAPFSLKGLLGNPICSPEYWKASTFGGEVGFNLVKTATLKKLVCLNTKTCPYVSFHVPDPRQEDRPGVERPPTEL

HEK-293T = experiment: Cytotoxicity against human 293T cells after 44 hrs by MTT assay; type: cell-based
Method in brief: (§1)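 Cells cultured in 88% DMEM, 12% FBS, 100 units/mL penicillin and streptomycin. Seeded at 2 × 10^5 cells/mL, 24 h at 37 °C in 5% CO2, then medium replaced with compound in growth medium at 80, 40, 20, 10 and 5 concentrations for 44 h. MTT (5 mg/mL) added for a further 4 h; absorbance at 490 nm. Untreated cells as negative control, Taxol positive control.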

[2] = Cytotoxicity against human LX2 cells after 44 hrs by MTT assay; type: cell-based; conditions: LX-2, 44 h; method in brief: as §1
K562 = experiment: Cytotoxicity against human K562 cells assessed as cell viability after 72 hrs by CCK8 assay; type: functional, cell-based; conditions: K562, 72 h
Method in brief: (§2)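 Cells grown in RPMI or DMEM with 10% FBS and 1% penicillin/streptomycin at 37 °C, 5% CO2. Seeded at 400-800 cells/well in 384-well plates, treated with a range of compound concentrations or solvent control for 72 h. CCK8 reagent added, absorbance read at 450 nm; IC50 from dose-response curves. Taxol positive control.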

NCI-H1975 = experiment: Cytotoxicity against human NCI-H1975 cells assessed as cell viability after 72 hrs by CCK8 assay; type: functional, cell-based; conditions: NCI-H1975, 72 h; method in brief: as §2
[3] = molecular target: T2, Prostaglandin G/H synthase 2 (Homo sapiens, UniProt P35354)
T2 sequence (P35354 whole entry): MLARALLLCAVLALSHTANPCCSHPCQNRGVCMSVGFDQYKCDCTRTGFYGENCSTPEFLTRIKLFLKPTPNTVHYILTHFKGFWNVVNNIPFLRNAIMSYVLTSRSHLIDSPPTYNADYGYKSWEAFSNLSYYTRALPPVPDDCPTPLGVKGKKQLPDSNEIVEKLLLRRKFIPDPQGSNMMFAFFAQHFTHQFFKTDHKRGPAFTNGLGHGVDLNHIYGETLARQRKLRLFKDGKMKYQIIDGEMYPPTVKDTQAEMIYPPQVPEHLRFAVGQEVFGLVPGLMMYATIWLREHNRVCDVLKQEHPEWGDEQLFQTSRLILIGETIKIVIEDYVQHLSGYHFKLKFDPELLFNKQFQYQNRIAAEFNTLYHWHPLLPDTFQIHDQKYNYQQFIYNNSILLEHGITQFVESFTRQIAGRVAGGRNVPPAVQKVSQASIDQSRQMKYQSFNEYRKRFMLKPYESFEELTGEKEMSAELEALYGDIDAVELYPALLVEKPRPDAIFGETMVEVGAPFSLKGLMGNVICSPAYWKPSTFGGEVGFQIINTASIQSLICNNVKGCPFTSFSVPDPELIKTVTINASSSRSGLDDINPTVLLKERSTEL

MOLT-4 = experiment: Cytotoxicity against human MOLT4 cells assessed as cell viability after 72 hrs by CCK8 assay; type: functional, cell-based; conditions: MOLT-4, 72 h; method in brief: as §2
HeLa = experiment: Cytotoxicity against human HeLa cells assessed as cell viability after 72 hrs by CCK8 assay; type: functional, cell-based; method in brief: as §2
[4] = Cytotoxicity against human U937 cells assessed as cell viability after 72 hrs by CCK8 assay; type: functional, cell-based; conditions: U-937, 72 h; method in brief: as §2
MCF7 = experiment: Cytotoxicity against human MCF7 cells assessed as cell viability after 72 hrs by CCK8 assay; type: functional, cell-based; conditions: MCF7, 72 h; method in brief: as §2
A549 = experiment: Cytotoxicity against human A549 cells assessed as cell viability after 72 hrs by CCK8 assay; type: functional, cell-based; conditions: A549, 72 h; method in brief: as §2
DU-145 = experiment: Cytotoxicity against human DU145 cells assessed as cell viability after 72 hrs by CCK8 assay; type: functional, cell-based; conditions: DU-145, 72 h; method in brief: as §2
[5] = Cytotoxicity against human HL60 cells assessed as cell viability after 72 hrs by CCK8 assay; type: functional, cell-based; conditions: HL-60, 72 h; method in brief: as §2
[6] = Cytotoxicity against human SGC7901 cells assessed as cell viability after 72 hrs by CCK8 assay; type: functional, cell-based; conditions: SGC-7901, 72 h; method in brief: as §2

Row | Compound | IC50 [1] | IC50 (HEK-293T) | IC50 [2] | IC50 (K562) | IC50 (NCI-H1975) | IC50 [3] | IC50 (MOLT-4) | IC50 (HeLa) | IC50 [4] | IC50 (MCF7) | IC50 (A549) | IC50 (DU-145) | IC50 [5] | IC50 [6]
1 | CCC(C)C(=O)O[C@@]12[C@H](O)[C@@H](C)[C@]3(O)[C@@H]4C=C(C)C(=O)[C@@H]4CC(CO)=C[C@H]3[C@@H]1C2(C)C (stereo partly specified) | > 50 µM | 191 µM | > 500 µM | 8 µM | 3.3 µM | > 50 µM | 9.9 µM | 10 µM | 18 µM | 24 µM | 4.5 µM | 10 µM | 9.8 µM | 5.4 µM
2 | CCC(C)C(=O)O[C@@]12[C@H](OC(=O)c3ccccc3)[C@@H](C)[C@@]3(O)[C@@H](C=C(CO)C[C@]4(O)C(=O)C(C)=C[C@@H]34)[C@@H]1C2(C)C (stereo partly specified) | 0.14 µM | 420 µM | > 500 µM | 15 µM | 3.3 µM | 8.5 µM | 12 µM | 4.6 µM | 17 µM | 20 µM | 6.9 µM | 4.3 µM | 6.8 µM | 10 µM
3 | C/C=C(\C)C(=O)O[C@@H]1[C@@H](C)[C@@]2(O)[C@@H](C=C(CO)C[C@]3(O)C(=O)C(C)=C[C@@H]23)[C@@H]2C(C)(C)[C@]12OC(=O)C(C)C | > 50 µM | 171 µM | > 500 µM | 4.4 µM | 10 µM | > 50 µM | 1.1 µM | 9.2 µM | 5.5 µM | > 50 µM | 32 µM | 1.1 µM | 1.2 µM | 43 µM
4 | CCC(C)C(=O)O[C@@]12[C@H](OC(C)=O)[C@@H](C)[C@@]3(O)[C@@H](C(=O)C(CO)=C[C@]4(O)C(=O)C(C)=C[C@@H]34)[C@@H]1C2(C)C (stereo partly specified) | > 50 µM | 147 µM | 352 µM | 7.2 µM | 10 µM | > 50 µM | 10 µM | 10 µM | 14 µM | > 50 µM | > 50 µM | 11 µM | 9.9 µM | > 50 µM
